Results pooled from the literature.
Each line is one published result; the experiments were not run side by side. pIC50: −log10 of the molar value.
Read-out: cell growth or viability

SMILES | cell line | method | tested at | time | quantity | result
Cn1cnc2c1c(=O)n(CC(=O)Nc1c(Cl)cccc1Cl)c(=O)n2C | Vero | MTT | 62.5 µg/mL |  | viability | 99.8%
O=S(=O)(NNc1nnc(Cl)c2ccccc12)c1ccc(F)cc1 | Vero | MTT | 250 µg/mL |  | viability | 24.9%
NC(=O)c1ncn([C@@H]2O[C@H](CO)[C@@H](O)[C@H]2O)n1 | BHK-21 | WST-1 |  | 72 h | CC50 | > 100 µM
CC(=O)O[C@H]1C(=O)[C@@]2(C)[C@H]([C@H](OC(=O)c3ccccc3)[C@]3(O)C[C@H](OC(=O)[C@H](O)[C@@H](NC(=O)c4ccccc4)c4ccccc4)C(C)=C1C3(C)C)[C@]1(OC(C)=O)CO[C@@H]1C[C@@H]2O | SMMC-7721 | MTT |  | 48 h | pIC50 | 5.37
C=C1CC[C@@H](O)[C@]2(C)CC[C@H]3C(=C)C(=O)O[C@@H]3[C@@H]12 | CHO-K1 | MTT |  | 72 h | CC50 | 31.3 µM
COc1ccc2c(Cc3ccccc3F)c3n(c(=O)c2c1OC)CCc1cc2c(cc1-3)OCO2 | L929 | CCK-8 |  | 24 h | pIC50 | 4.58
Fc1ccc(NCc2ccc(Oc3ccccn3)cc2)cc1 | Vero | MTT |  | 72 h | CC50 | > 300 µM
CCNc1nc(Nc2ccc(F)c(Cl)c2)c2ccccc2n1 | Vero | MTT | 125 µg/mL |  | viability | 52.9%
COC(=O)c1[nH]cc(-c2c[nH]c3ccc(Cl)cc23)c1-c1c[nH]c2ccc(Cl)cc12 | RAW264.7 | resazurin |  | 72 h | CC50 | > 10 µM
COc1ccc(S(=O)(=O)ON=C2C=C(C)C(=O)C(C)=C2)cc1 | MDA-MB-436 |  |  |  | CC50 | 2.85 µM
